Assay results from ChEMBL document CHEMBL1255376, “Comparative surveillance study of telavancin activity against recently collected gram-positive clinical isolates from across the United States” (2008).

Assays:
Type in all cases: functional
Staphylococcus aureus [1] = experiment: Antibacterial activity against methicillin-susceptible Staphylococcus aureus clinical isolate by broth microdilution method
Procedure, shortened: (§1)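 MICs by CLSI broth microdilution in frozen trays pre-loaded with serial dilutions of each agent. Quality-control strains run in parallel: E. faecalis ATCC 29212 and ATCC 51299, S. aureus ATCC 29213, S. pneumoniae ATCC 49619. Comparator susceptibility categories follow CLSI breakpoints. Methicillin resistance in staphylococci assigned from the oxacillin MIC.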

Streptococcus sp. [2] = experiment: Antibacterial activity against Streptococcus sp. clinical isolate by broth microdilution method
Procedure, shortened: (§2)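 MIC by CLSI broth microdilution in frozen microtiter trays holding serial dilutions of each agent, prepared from standard laboratory powders. Comparator susceptibility interpreted with CLSI breakpoints.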

Enterococcus faecium [3] = experiment: Antibacterial activity against vancomycin-resistant and teichoplanin-susceptible Enterococcus faecium clinical isolate by broth microdilution method; procedure, shortened: as §1
Staphylococcus warneri [4] = experiment: Antibacterial activity against methicillin-susceptible coagulase-negative Staphylococcus warneri clinical isolate by broth microdilution method; procedure, shortened: as §1
Streptococcus pneumoniae [5] = experiment: Antibacterial activity against penicillin intermediate Streptococcus pneumoniae clinical isolate by broth microdilution method; procedure, shortened: as §1
Enterococcus faecalis [6] = experiment: Antibacterial activity against vancomycin- and teichoplanin-nonsusceptible Enterococcus faecalis clinical isolate by broth microdilution method; procedure, shortened: as §1
Streptococcus oralis = experiment: Antibacterial activity against Streptococcus oralis clinical isolate by broth microdilution method
Procedure, shortened: (§3)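 MIC by CLSI broth microdilution in frozen microtiter trays holding serial dilutions of each agent, prepared from standard laboratory powders. E. faecalis ATCC 29212 and ATCC 51299, S. aureus ATCC 29213 and S. pneumoniae ATCC 49619 run in parallel as quality-control strains. Comparator susceptibility interpreted with CLSI breakpoints.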

Staphylococcus hominis [7] = experiment: Antibacterial activity against methicillin-resistant coagulase-negative Staphylococcus hominis clinical isolate by broth microdilution method; procedure, shortened: as §1
Streptococcus pneumoniae [8] = experiment: Antibacterial activity against penicillin resistant Streptococcus pneumoniae clinical isolate by broth microdilution method; procedure, shortened: as §1
[9] = system: Staphylococcus epidermidis; experiment: Antibacterial activity against methicillin-resistant coagulase-negative Staphylococcus epidermidis clinical isolate by broth microdilution method; procedure, shortened: as §1
Staphylococcus aureus [10] = experiment: Antibacterial activity against methicillin-resistant Staphylococcus aureus clinical isolate by broth microdilution method; procedure, shortened: as §1
Staphylococcus simulans [11] = experiment: Antibacterial activity against methicillin-susceptible coagulase-negative Staphylococcus simulans clinical isolate by broth microdilution method; procedure, shortened: as §1
Mammaliicoccus sciuri [12] = experiment: Antibacterial activity against methicillin-susceptible coagulase-negative Staphylococcus sciuri clinical isolate by broth microdilution method; procedure, shortened: as §1
Staphylococcus [13] = experiment: Antibacterial activity against methicillin-susceptible coagulase-negative unspeciated Staphylococcus clinical isolate by broth microdilution method; procedure, shortened: as §1
[14] = system: Staphylococcus haemolyticus; experiment: Antibacterial activity against methicillin-susceptible coagulase-negative Staphylococcus haemolyticus clinical isolate by broth microdilution method; procedure, shortened: as §1
Streptococcus sanguinis = experiment: Antibacterial activity against Streptococcus sanguinis clinical isolate by broth microdilution method; procedure, shortened: as §3
Streptococcus equinus = experiment: Antibacterial activity against Streptococcus bovis clinical isolate by broth microdilution method; procedure, shortened: as §3
Enterococcus faecalis [15] = experiment: Antibacterial activity against vancomycin-susceptible Enterococcus faecalis clinical isolate by broth microdilution method; procedure, shortened: as §1
Streptococcus agalactiae = experiment: Antibacterial activity against Streptococcus agalactiae clinical isolate by broth microdilution method; procedure, shortened: as §3
[16] = system: Streptococcus intermedius; experiment: Antibacterial activity against Streptococcus intermedius clinical isolate by broth microdilution method; procedure, shortened: as §3
Staphylococcus [17] = experiment: Antibacterial activity against methicillin-resistant coagulase-negative unspeciated Staphylococcus clinical isolate by broth microdilution method; procedure, shortened: as §1
Streptococcus pneumoniae [18] = experiment: Antibacterial activity against penicillin susceptible Streptococcus pneumoniae clinical isolate by broth microdilution method; procedure, shortened: as §1
Staphylococcus cohnii [19] = experiment: Antibacterial activity against methicillin-resistant coagulase-negative Staphylococcus cohnii clinical isolate by broth microdilution method; procedure, shortened: as §1
Staphylococcus capitis [20] = experiment: Antibacterial activity against methicillin-resistant coagulase-negative Staphylococcus capitis clinical isolate by broth microdilution method; procedure, shortened: as §1
[21] = system: Staphylococcus saprophyticus; experiment: Antibacterial activity against methicillin-resistant coagulase-negative Staphylococcus saprophyticus clinical isolate by broth microdilution method; procedure, shortened: as §1
Staphylococcus xylosus [22] = experiment: Antibacterial activity against methicillin-resistant coagulase-negative Staphylococcus xylosus clinical isolate by broth microdilution method; procedure, shortened: as §1
Staphylococcus cohnii [23] = experiment: Antibacterial activity against methicillin-susceptible coagulase-negative Staphylococcus cohnii clinical isolate by broth microdilution method; procedure, shortened: as §1
[24] = system: Staphylococcus saprophyticus; experiment: Antibacterial activity against methicillin-susceptible coagulase-negative Staphylococcus saprophyticus clinical isolate by broth microdilution method; procedure, shortened: as §1
Streptococcus mitis = experiment: Antibacterial activity against Streptococcus mitis clinical isolate by broth microdilution method; procedure, shortened: as §3
Enterococcus faecium [25] = experiment: Antibacterial activity against vancomycin-susceptible Enterococcus faecium clinical isolate by broth microdilution method; procedure, shortened: as §3
Staphylococcus simulans [26] = experiment: Antibacterial activity against methicillin-resistant coagulase-negative Staphylococcus simulans clinical isolate by broth microdilution method; procedure, shortened: as §1
Staphylococcus xylosus [27] = experiment: Antibacterial activity against methicillin-susceptible coagulase-negative Staphylococcus xylosus clinical isolate by broth microdilution method; procedure, shortened: as §1
[28] = system: Staphylococcus epidermidis; experiment: Antibacterial activity against methicillin-susceptible coagulase-negative Staphylococcus epidermidis clinical isolate by broth microdilution method; procedure, shortened: as §1
Mammaliicoccus sciuri [29] = experiment: Antibacterial activity against methicillin-resistant coagulase-negative Staphylococcus sciuri clinical isolate by broth microdilution method; procedure, shortened: as §1
[30] = system: Staphylococcus haemolyticus; experiment: Antibacterial activity against methicillin-resistant coagulase-negative Staphylococcus haemolyticus clinical isolate by broth microdilution method; procedure, shortened: as §1
Enterococcus faecium [31] = experiment: Antibacterial activity against vancomycin- and teichoplanin-nonsusceptible Enterococcus faecium clinical isolate by broth microdilution method; procedure, shortened: as §1
Staphylococcus hominis [32] = experiment: Antibacterial activity against methicillin-susceptible coagulase-negative Staphylococcus hominis clinical isolate by broth microdilution method; procedure, shortened: as §1
[33] = system: Streptococcus constellatus; experiment: Antibacterial activity against Streptococcus constellatus clinical isolate by broth microdilution method; procedure, shortened: as §3
Staphylococcus warneri [34] = experiment: Antibacterial activity against methicillin-resistant coagulase-negative Staphylococcus warneri clinical isolate by broth microdilution method; procedure, shortened: as §1
Staphylococcus capitis [35] = experiment: Antibacterial activity against methicillin-susceptible coagulase-negative Staphylococcus capitis clinical isolate by broth microdilution method; procedure, shortened: as §1
[36] = Antibacterial activity against Streptococcus sp. Group C clinical isolate by broth microdilution method; procedure, shortened: as §3
Streptococcus pyogenes = experiment: Antibacterial activity against Streptococcus pyogenes clinical isolate by broth microdilution method; procedure, shortened: as §3
[37] = Antibacterial activity against Streptococcus sp. Group G clinical isolate by broth microdilution method; procedure, shortened: as §3
Streptococcus sp. [38] = experiment: Antibacterial activity against Streptococcus sp. Group F clinical isolate by broth microdilution method; procedure, shortened: as §2

CC(=O)NC[C@H]1CN(c2ccc(N3CCOCC3)c(F)c2)C(=O)O1 [LINEZOLID]
2 µg/mL: MIC50 (Staphylococcus aureus [1]) | MIC90 (Staphylococcus aureus [1]) | MIC50 (Enterococcus faecium [3]) | MIC90 (Enterococcus faecium [3]) | MIC90 (Enterococcus faecalis [6]) | MIC50 (Staphylococcus aureus [10]) | MIC90 (Staphylococcus aureus [10]) | MIC90 (Enterococcus faecalis [15]) | MIC50 (Enterococcus faecium [25]) | MIC90 (Enterococcus faecium [25]) | MIC50 (Enterococcus faecium [31]) | MIC90 (Enterococcus faecium [31])
≤ 0.12 µg/mL: MIC (Streptococcus sp. [2])
1 µg/mL: MIC50 (Staphylococcus warneri [4]) | MIC90 (Staphylococcus warneri [4]) | MIC50 (Streptococcus pneumoniae [5]) | MIC90 (Streptococcus pneumoniae [5]) | MIC50 (Enterococcus faecalis [6]) | MIC50 (Streptococcus oralis) | MIC90 (Streptococcus oralis) | MIC50 (Staphylococcus hominis [7]) | MIC90 (Staphylococcus hominis [7]) | MIC50 (Streptococcus pneumoniae [8]) | MIC90 (Streptococcus pneumoniae [8]) | MIC50 [9] | MIC90 [9] | MIC50 (Staphylococcus simulans [11]) | MIC90 (Staphylococcus simulans [11]) | MIC50 (Mammaliicoccus sciuri [12]) | MIC90 (Mammaliicoccus sciuri [12]) | MIC50 (Staphylococcus [13]) | MIC90 (Staphylococcus [13]) | MIC50 [14] | MIC90 [14] | MIC50 (Streptococcus sanguinis) | MIC90 (Streptococcus sanguinis) | MIC50 (Streptococcus equinus) | MIC90 (Streptococcus equinus) | MIC50 (Enterococcus faecalis [15]) | MIC50 (Streptococcus agalactiae) | MIC90 (Streptococcus agalactiae) | MIC50 [16] | MIC90 [16] | MIC50 (Staphylococcus [17]) | MIC90 (Staphylococcus [17]) | MIC50 (Streptococcus pneumoniae [18]) | MIC90 (Streptococcus pneumoniae [18]) | MIC50 (Staphylococcus cohnii [19]) | MIC90 (Staphylococcus cohnii [19]) | MIC50 (Staphylococcus capitis [20]) | MIC90 (Staphylococcus capitis [20]) | MIC50 [21] | MIC90 [21] | MIC50 (Staphylococcus xylosus [22]) | MIC90 (Staphylococcus xylosus [22]) | MIC50 (Staphylococcus cohnii [23]) | MIC90 (Staphylococcus cohnii [23]) | MIC50 [24] | MIC90 [24] | MIC50 (Streptococcus mitis) | MIC90 (Streptococcus mitis) | MIC50 (Staphylococcus simulans [26]) | MIC90 (Staphylococcus simulans [26]) | MIC50 (Staphylococcus xylosus [27]) | MIC90 (Staphylococcus xylosus [27]) | MIC50 [28] | MIC90 [28] | MIC50 (Mammaliicoccus sciuri [29]) | MIC90 (Mammaliicoccus sciuri [29]) | MIC50 [30] | MIC90 [30] | MIC50 (Staphylococcus hominis [32]) | MIC90 (Staphylococcus hominis [32]) | MIC50 [33] | MIC90 [33] | MIC50 (Staphylococcus warneri [34]) | MIC90 (Staphylococcus warneri [34]) | MIC50 (Staphylococcus capitis [35]) | MIC90 (Staphylococcus capitis [35])

CC1(C)S[C@@H]2[C@H](NC(=O)Cc3ccccc3)C(=O)N2[C@H]1C(=O)O [PENICILLIN G]
≤ 0.06 µg/mL: MIC (Streptococcus sp. [2]) | MIC50 (Streptococcus sp. [2]) | MIC [36] | MIC50 [36] | MIC90 [36] | MIC (Streptococcus oralis) | MIC50 (Streptococcus oralis) | MIC (Streptococcus sanguinis) | MIC50 (Streptococcus sanguinis) | MIC (Streptococcus equinus) | MIC50 (Streptococcus equinus) | MIC (Streptococcus agalactiae) | MIC50 (Streptococcus agalactiae) | MIC90 (Streptococcus agalactiae) | MIC [16] | MIC50 [16] | MIC (Streptococcus pneumoniae [18]) | MIC50 (Streptococcus pneumoniae [18]) | MIC90 (Streptococcus pneumoniae [18]) | MIC (Streptococcus mitis) | MIC50 (Streptococcus mitis) | MIC (Streptococcus pyogenes) | MIC50 (Streptococcus pyogenes) | MIC90 (Streptococcus pyogenes) | MIC [37] | MIC50 [37] | MIC90 [37] | MIC (Streptococcus sp. [38]) | MIC50 (Streptococcus sp. [38]) | MIC90 (Streptococcus sp. [38]) | MIC [33] | MIC50 [33]
1 µg/mL: MIC90 (Streptococcus sp. [2]) | MIC90 (Streptococcus oralis) | MIC90 (Streptococcus sanguinis) | MIC90 (Streptococcus equinus) | MIC90 [16] | MIC90 (Streptococcus mitis) | MIC90 [33]

GENTAMICIN
0.5 µg/mL: MIC90 (Staphylococcus aureus [1]) | MIC50 (Staphylococcus aureus [10])
2 µg/mL: MIC90 (Staphylococcus aureus [10])
0.25 µg/mL: MIC50 (Staphylococcus aureus [1])
